ChEMBL document CHEMBL3352250, “Antibacterial secondary metabolites from an endophytic fungus, Eupenicillium sp. LG41” (2014)
Values after ≈ are worked out from the molar mass of the structure shown. Active and inactive are the calls of the source. The rule behind the calls is not given here.

What was measured:
Format in all cases: functional
Escherichia coli = experiment: Antimicrobial activity against Escherichia coli DSM 1116 incubated for 24 hrs by disk diffusion method
How it was run: (§1)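 CLSI disk diffusion on nutrient agar, 4 mm deep, spread with 200 μL inoculum. 6.0 mm paper disks carry 40 μL of sample in HPLC-grade MeOH (0.1 to 10 μg/mL), air-dried. Plates are held 2 h at 4 °C, then incubated 24 h at 37 °C. Controls are streptomycin and gentamicin plus a solvent disk. MIC is derived per CLSI, triplicate.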

Aspergillus aculeatus = experiment: Antimicrobial activity against Aspergillus aculeatus incubated for 48 hrs by disk diffusion method
How it was run: (§2)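 Disk diffusion on potato dextrose agar, 4 mm deep. Mycelia are macerated in a sterile mortar to a homogeneous inoculum and 200 μL is spread. 6.0 mm disks carry 40 μL of sample, air-dried. Plates are held 2 h at 4 °C, then incubated 48 h at 28 °C. Solvent-disk, organism and sterility controls are included. Triplicate.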

Acinetobacter sp. = experiment: Antimicrobial activity against Acinetobacter sp. BD4 DSM 586 incubated for 24 hrs by disk diffusion method; how it was run: as §1
Colletotrichum circinans = experiment: Antimicrobial activity against Colletotrichum circinans incubated for 48 hrs by disk diffusion method; how it was run: as §2
Staphylococcus aureus = experiment: Antimicrobial activity against Staphylococcus aureus subsp. aureus DSM 799 incubated for 24 hrs by disk diffusion method; how it was run: as §1
Bacillus subtilis = experiment: Antimicrobial activity against Bacillus subtilis DSM 1088 incubated for 24 hrs by disk diffusion method; how it was run: as §1

Compound | MIC (Escherichia coli; DSM 1116, 24 h) [mg/L] | MIC (Aspergillus aculeatus) | MIC (Acinetobacter sp.; BD4 DSM 586, 24 h) [mg/L] | MIC (Colletotrichum circinans) | MIC (Staphylococcus aureus; DSM 799, 24 h) [mg/L] | MIC (Bacillus subtilis; DSM 1088, 24 h) [mg/L] | MIC (Escherichia coli) [mg/L] | MIC (Acinetobacter sp.) [mg/L] | MIC (Staphylococcus aureus) [mg/L] | MIC (Bacillus subtilis) [mg/L]
C[C@]1(C(=O)O)[C@@H]2C=C(C(=O)O)CC[C@@H]21 | 10 (≈ 51 µM) | inactive | 5 (≈ 25.5 µM) | inactive | > 10 | > 10 | – | – | – | –
CC[C@@H](C)[C@H]1C=C[C@H]2[C@H](O)[C@H](O)C[C@@H](C)[C@@H]2[C@@]1(C)C(=O)/C=C/OC | 5 (≈ 14.9 µM) | inactive | > 10 | inactive | 1 (≈ 2.97 µM) | > 10 | – | – | – | –
GENTAMICIN | – | – | – | – | – | – | 1 | 5 | 1 | 1
COC1=C(C2=C(OC)C(=O)c3cc4c(c(O)c3C2=O)C(=O)O[C@H](C)C4)C(=O)c2c(cc3c(c2O)C(=O)O[C@H](C)C3)C1=O | – | inactive | – | inactive | – | – | – | – | – | –
C=C(C(=O)O)[C@H](CCCC)C(=O)O | 10 (≈ 53.7 µM) | inactive | 1 (≈ 5.37 µM) | inactive | 10 (≈ 53.7 µM) | > 10 | – | – | – | –
C=C(C(=O)O)[C@H](CCCCCC)C(=O)O | 10 (≈ 46.7 µM) | inactive | 1 (≈ 4.67 µM) | inactive | 10 (≈ 46.7 µM) | > 10 | – | – | – | –
CC[C@@H](C)[C@H]1C=C[C@H]2[C@H](O)[C@H](O)C[C@@H](C)[C@@H]2[C@@]1(C)C(=O)/C=C\O | 5 (≈ 15.5 µM) | inactive | 10 (≈ 31 µM) | inactive | > 10 | > 10 | – | – | – | –
COc1cc(O)c2c(O)c3c(c4c2c1[C@]1(C4)C(C)=CCCC1(C)C)[C@H](O)[C@@]1(O)CC(O)=C(C(N)=O)C(=O)[C@@]1(O)C3=O | – | inactive | – | inactive | – | – | – | – | – | –
CC(C)=CCC[C@]1(C)[C@@H]2[C@H]1C=C(C(=O)O)C[C@@H]2O | 5 (≈ 20 µM) | inactive | 5 (≈ 20 µM) | inactive | > 10 | > 10 | – | – | – | –
CN[C@@H]1[C@H](O[C@H]2[C@H](O[C@H]3[C@H](O)[C@@H](O)[C@H](N=C(N)N)[C@@H](O)[C@@H]3N=C(N)N)O[C@@H](C)[C@]2(O)C=O)O[C@@H](CO)[C@H](O)[C@H]1O [STREPTOMYCIN] | 1 (≈ 1.72 µM) | – | 10 (≈ 17.2 µM) | – | 5 (≈ 8.6 µM) | 5 (≈ 8.6 µM) | – | – | – | –
